# Data: BindingDB's records for doi:10.1016/j.bmcl.2005.07.045 (Shanghai Second Medical University, 2005)
# Target: Muscarinic acetylcholine receptor M1/M2/M3/M4/M5
# Experiment: Agonistic activity against Muscarinic acetylcholine receptor of guinea pig ileal longitudinal muscle
# How it was run: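 Ileal longitudinal muscle strips (1.5 cm) in 10 ml organ baths under 500 mg tension, equilibrated 30 min with bath fluid changed every 10 min. Isotonic contractions recorded during cumulative addition, about 3-fold concentration steps once each response is steady. Response expressed as percent of carbachol maximum. pEC50 determined graphically from dose–response curves, mean of three tests, t test.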
row,Structure (SMILES),EC50
1,CC(=O)OC1CC2CC(OC(=O)c3ccc(C)cc3)CC1N2C (centres undefined),4360 nM
2,CC(=O)OC1CC2CC(=O)CC1N2C (centres undefined),14700 nM
3,CCCCCCCCCC(=O)OC1CC2CC(OC(C)=O)C(C1)N2C (centres undefined),263 nM
4,CCCCCCC(=O)OC1CC2CC(OC(C)=O)C(C1)N2C (centres undefined),26.9 nM
5,CC(=O)OC1CC2CC(OC(=O)/C=C\c3ccccc3)CC1N2 (centres undefined),1990 nM
6,COc1ccc(C(=O)OC2CC3CC(OC(C)=O)C(C2)N3C)cc1 (centres undefined),30100 nM
7,COc1ccc(S(=O)(=O)OC2CC3CC(OC(C)=O)C(C2)N3C)cc1 (centres undefined),93.3 nM
8,CC(=O)OC1CC2CC(OC(C)=O)C(C1)N2C (centres undefined),4460 nM
9,CCCCCCCC(=O)OC1CC2CC(OC(C)=O)C(C1)N2C (centres undefined),1.74 nM
10,CC(=O)OC1CC2NC1CCC2O (centres undefined),79.4 nM
11,CC(=O)OC1CC2CC(OS(=O)(=O)c3cccc(C)c3)CC1N2C (centres undefined),89.1 nM
12,CCC(=O)OC1CC2CC(OC(=O)CC)C(C1)N2C (centres undefined),42600 nM
13,CCCC(=O)OC1CC2CC(OC(C)=O)C(C1)N2C (centres undefined),5010 nM
14,CC(=O)OC1CC2CC(OS(=O)(=O)c3ccccc3)CC1N2C (centres undefined),50.1 nM
15,CCCCCC(=O)OC1CC2CC(OC(=O)CCCCC)C(C1)N2C (centres undefined),4.79 nM
16,CN1C2CC(=O)CC1C(O)C2 (centres undefined),407000 nM
17,CC(=O)OC1CC2CC(OC(=O)/C=C\c3ccccc3)CC1N2C (centres undefined),117000 nM
18,CC(=O)OC1CC2CC(OS(=O)(=O)c3ccc(C)cc3)CC1N2C (centres undefined),104 nM
19,CC(=O)OC1CC2CC(OS(=O)(=O)c3ccc([N+](=O)[O-])cc3)CC1N2C (centres undefined),44.7 nM
20,CCCCCC(=O)OC1CC2CC(OC(C)=O)C(C1)N2C (centres undefined),6.46 nM
21,CC(=O)OC1CC2CCC(C1)N2C (centres undefined),79400 nM
22,CC(=O)OC1CC2CC(Cl)CC1N2C (centres undefined),11400 nM
23,CC(=O)OC1CC2CCCC1N2 (centres undefined) [Acetic acid 8-aza-bicyclo[3.2.1]oct-6-yl ester],6.17 nM
24,CC(=O)OC1CC2CCCC1N2C (centres undefined) [Acetic acid 8-methyl-8-aza-bicyclo[3.2.1]oct-6-yl ester],24500 nM
